Measured values as given in ChEMBL document CHEMBL3425440, “ent-Kaurane Diterpenoids from Chinese Liverworts and Their Antitumor Activities through Michael Addition As Detected in Situ by a Fluorescence Probe” (J Med Chem, 2015).

Tests used:
[1] = Cytotoxicity against human SKOV3 cells assessed as cell viability after 24 hrs by MTT assay; type: functional, cell-based; conditions: SK-OV-3, 24 h
In short: (§1)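 Cells grown to about 50−70% confluence at 37 °C, 5% CO2, then exposed to compounds 24 h (DMSO vehicle control, cisplatin positive control). MTT (5 mg/mL stock) added for 4 h, formazan dissolved in DMSO, absorbance read at 570 nm. IC50 derived from percent viability; at least three independent experiments, mean ± SD.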

[2] = Cytotoxicity against human RWPE1 cells assessed as cell viability after 24 hrs by MTT assay; type: cell-based; conditions: RWPE-1, 24 h; in short: as §1
NCI-H1299 = experiment: Cytotoxicity against human NCI-H1299 cells assessed as cell viability after 24 hrs by MTT assay; type: functional, cell-based; conditions: NCI-H1299, 24 h; in short: as §1
DU-145 = experiment: Cytotoxicity against human DU145 cells assessed as cell viability after 24 hrs by MTT assay; type: functional, cell-based; conditions: DU-145, 24 h; in short: as §1
K562 = experiment: Cytotoxicity against human K562 cells assessed as cell viability after 24 hrs by MTT assay; type: functional, cell-based; conditions: K562, 24 h; in short: as §1
[3] = Cytotoxicity against human SH-SY5Y cells assessed as cell viability after 24 hrs by MTT assay; type: functional, cell-based; in short: as §1
LoVo = experiment: Cytotoxicity against human LoVo cells assessed as cell viability after 24 hrs by MTT assay; type: functional, cell-based; in short: as §1
[4] = Cytotoxicity against human Saos2 cells assessed as cell viability after 24 hrs by MTT assay; type: functional, cell-based; conditions: SAOS-2, 24 h; in short: as §1
[5] = Cytotoxicity against human PC3 cells assessed as cell viability after 24 hrs by MTT assay; type: functional, cell-based; conditions: PC-3, 24 h; in short: as §1
[6] = Cytotoxicity against human A172 cells assessed as cell viability after 24 hrs by MTT assay; type: functional, cell-based; conditions: A 172, 24 h; in short: as §1
MDA-MB-231 = experiment: Cytotoxicity against human MDA-MB-231 cells assessed as cell viability after 24 hrs by MTT assay; type: functional, cell-based; conditions: MDA-MB-231, 24 h; in short: as §1
[7] = Cytotoxicity against human HL60 cells assessed as cell viability after 24 hrs by MTT assay; type: functional, cell-based; conditions: HL-60, 24 h; in short: as §1
[8] = Cytotoxicity against human T24 cells assessed as cell viability after 24 hrs by MTT assay; type: functional, cell-based; conditions: T-24, 24 h; in short: as §1
LNCaP = experiment: Cytotoxicity against human LNCAP cells assessed as cell viability after 24 hrs by MTT assay; type: functional, cell-based; in short: as §1

## C[C@@H]1C(=O)[C@H]2C[C@]1(O)CC1=C2[C@]2(C)CCC[C@@](C)(CO)[C@H]2CC1
[1]
  IC50: > 50 µM
[2]
  IC50: > 50 µM
NCI-H1299
  IC50: > 50 µM
DU-145
  IC50: > 50 µM
K562
  IC50: > 50 µM
[3]
  IC50: > 50 µM
LoVo
  IC50: > 50 µM
[4]
  IC50: > 50 µM
[5]
  IC50: > 50 µM
[6]
  IC50: > 50 µM
MDA-MB-231
  IC50: > 50 µM
[7]
  IC50: > 50 µM
[8]
  IC50: > 50 µM
LNCaP
  IC50: > 50 µM

## C=C1[C@@H]2C[C@@H](O)[C@H]3[C@]4(C)CCCC(C)(C)[C@H]4CC[C@]3(C2)[C@@H]1O
[1]
  IC50: > 50 µM
[2]
  IC50: > 50 µM
NCI-H1299
  IC50: > 50 µM
DU-145
  IC50: > 50 µM
K562
  IC50: > 50 µM
[3]
  IC50: > 50 µM
LoVo
  IC50: > 50 µM
[4]
  IC50: > 50 µM
[5]
  IC50: > 50 µM
[6]
  IC50: > 50 µM
MDA-MB-231
  IC50: > 50 µM
[7]
  IC50: > 50 µM
[8]
  IC50: > 50 µM
LNCaP
  IC50: > 50 µM

## C[C@@H]1C(=O)[C@@]23CC[C@@H]4C(C)(C)[C@H](O)CC[C@@]4(C)[C@@H]2[C@@H](O)C[C@@H]1C3
[1]
  IC50: > 50 µM
[2]
  IC50: > 50 µM
NCI-H1299
  IC50: > 50 µM
DU-145
  IC50: > 50 µM
K562
  IC50: > 50 µM
[3]
  IC50: > 50 µM
LoVo
  IC50: > 50 µM
[4]
  IC50: > 50 µM
[5]
  IC50: > 50 µM
[6]
  IC50: > 50 µM
MDA-MB-231
  IC50: > 50 µM
[7]
  IC50: > 50 µM
[8]
  IC50: > 50 µM
LNCaP
  IC50: > 50 µM

## C[C@H]1C(=O)[C@@]23CC[C@@H]4[C@](C)(CO)CCC[C@@]4(C)C2=CC[C@]1(O)C3
[1]
  IC50: > 50 µM
[2]
  IC50: > 50 µM
NCI-H1299
  IC50: > 50 µM
DU-145
  IC50: > 50 µM
K562
  IC50: > 50 µM
[3]
  IC50: > 50 µM
LoVo
  IC50: > 50 µM
[4]
  IC50: > 50 µM
[5]
  IC50: > 50 µM
[6]
  IC50: > 50 µM
MDA-MB-231
  IC50: > 50 µM
[7]
  IC50: > 50 µM
[8]
  IC50: > 50 µM
LNCaP
  IC50: > 50 µM

## C[C@H]1C(=O)[C@@]23C[C@H](O)[C@@H]4[C@@](C)(CO)CCC[C@@]4(C)C2=CC[C@]1(O)C3
[1]
  IC50: > 50 µM
[2]
  IC50: > 50 µM
NCI-H1299
  IC50: > 50 µM
DU-145
  IC50: > 50 µM
K562
  IC50: > 50 µM
[3]
  IC50: > 50 µM
LoVo
  IC50: > 50 µM
[4]
  IC50: > 50 µM
[5]
  IC50: > 50 µM
[6]
  IC50: > 50 µM
MDA-MB-231
  IC50: > 50 µM
[7]
  IC50: > 50 µM
[8]
  IC50: > 50 µM
LNCaP
  IC50: > 50 µM

## C[C@H]1C(=O)[C@@]23CC[C@@H]4C(C)(C)CCC[C@@]4(C)C2=CC[C@]1(O)C3
[1]
  IC50: > 50 µM
[2]
  IC50: > 50 µM
NCI-H1299
  IC50: > 50 µM
DU-145
  IC50: > 50 µM
K562
  IC50: > 50 µM
[3]
  IC50: > 50 µM
LoVo
  IC50: > 50 µM
[4]
  IC50: > 50 µM
[5]
  IC50: > 50 µM
[6]
  IC50: > 50 µM
MDA-MB-231
  IC50: > 50 µM
[7]
  IC50: > 50 µM
[8]
  IC50: > 50 µM
LNCaP
  IC50: > 50 µM

## C=C1C(=O)[C@@]23CC[C@@H]4C(C)(C)CCC[C@@]4(C)C2=CC[C@]1(O)C3
[1]
  IC50: 1.8 µM
[2]
  IC50: 6.2 µM
NCI-H1299
  IC50: 2.4 µM
DU-145
  IC50: 5.5 µM
K562
  IC50: 1.9 µM
[3]
  IC50: 1.2 µM
LoVo
  IC50: 1.8 µM
[4]
  IC50: 1.3 µM
[5]
  IC50: 3.2 µM
[6]
  IC50: 3.8 µM
MDA-MB-231
  IC50: 4.2 µM
[7]
  IC50: 1 µM
[8]
  IC50: 1.7 µM
LNCaP
  IC50: 3.2 µM

## C=C1C(=O)[C@@]23CC[C@@H]4[C@@](C)(CO)CCC[C@@]4(C)C2=CC[C@]1(O)C3
[1]
  IC50: 8.6 µM
[2]
  IC50: 11.7 µM
NCI-H1299
  IC50: 10.7 µM
DU-145
  IC50: 6.3 µM
K562
  IC50: 10.2 µM
[3]
  IC50: 4.4 µM
LoVo
  IC50: 9 µM
[4]
  IC50: 7.8 µM
[5]
  IC50: 5.5 µM
[6]
  IC50: 4.4 µM
MDA-MB-231
  IC50: 12.3 µM
[7]
  IC50: 3.7 µM
[8]
  IC50: 10.4 µM
LNCaP
  IC50: 11.6 µM

## C[C@@H]1C(=O)[C@H]2C[C@]1(O)CC1=C2[C@]2(C)CCCC(C)(C)[C@H]2CC1
[1]
  IC50: > 50 µM
[2]
  IC50: > 50 µM
NCI-H1299
  IC50: > 50 µM
DU-145
  IC50: > 50 µM
K562
  IC50: > 50 µM
[3]
  IC50: > 50 µM
LoVo
  IC50: > 50 µM
[4]
  IC50: > 50 µM
[5]
  IC50: > 50 µM
[6]
  IC50: > 50 µM
MDA-MB-231
  IC50: > 50 µM
[7]
  IC50: > 50 µM
[8]
  IC50: > 50 µM
LNCaP
  IC50: > 50 µM
